Published values from different studies.
Compare with care: the assays were run in different laboratories.
Target: SRSF protein kinase 1 (SRPK1, Homo sapiens, UniProt Q96SB4)

Nc1cnc(N2CCc3cc(S(=O)(=O)Nc4c(F)cc(Cl)cc4F)cc(N4CCCC4=O)c32)nc1 — remaining binding (cell-free assay; competition with immobilised ligand; 1 µM): 81%
Nc1ncc2c(n1)-c1c([nH]c3ccc(C#CC4CC4)cc13)CCCC2 — remaining binding (binding; competition with immobilised ligand; 1 µM): 87%
O=C(NCCCN1CCOCC1)c1ccc(Nc2ncc(Cl)c(-c3ccc(Cl)s3)n2)cc1 — remaining binding (binding; competition with immobilised ligand; 1 µM): 97%
CN(CCCC(F)(F)F)c1nccc(-c2cnn3ncccc23)n1 — remaining binding (binding; 1 µM): 100%
COc1ncc2cc3ccccc3nc2c1C#N — remaining binding (cell-free assay; competition with immobilised ligand; 5 µM): 96%
CN(C)c1nccc(-c2cnc3ncccn23)n1 — remaining binding (binding; 1 µM): 82%
CN(C)C(=O)Cn1cc(-c2nc([C@@](C)(c3ccc(-c4cnc(N)nc4)cc3)C3CC3)no2)cn1 — remaining binding (cell-free assay; competition with immobilised ligand; 1 µM): 100%
COc1cnc(Nc2cccc(S(N)(=O)=O)c2)nc1N1CCN(c2ccccc2)C(=O)C1 — remaining binding (binding; competition with immobilised ligand; 1 µM): 100%
CN(C)c1nccc(-c2cnn3ncccc23)n1 — remaining binding (binding; 1 µM): 100%
O=C(c1ccc(Nc2nccc(-c3cc4ccccc4s3)n2)cc1)N1CCC(N2CCCC2)CC1 — remaining binding (binding; competition with immobilised ligand; 1 µM): 86%
N#Cc1ccc(Nc2ccc3[nH]c(=O)[nH]c3c2)c(Cl)c1 — remaining binding (cell-free assay; competition with immobilised ligand; 1 µM): 95%
Cc1cnn2ncc(-c3ccnc(N(C)C)n3)c2c1 — remaining binding (binding; 1 µM): 100%
CNC(=O)[C@@H]1CC[C@@H](n2c(-c3ccc4cnccc4c3)nc3ccc(C(=O)NCc4cccc(C(N)=O)c4)cc32)C1 — remaining binding (binding; competition with immobilised ligand; 1 µM): 79%
O=C(c1ccc(Nc2ncc(Cl)c(-c3ccc(Cl)s3)n2)cc1)N1CCC(N2CCCC2)CC1 — remaining binding (binding; competition with immobilised ligand; 1 µM): 93%
CN(c1nccc(-c2cnn3ncccc23)n1)C1CC1 — remaining binding (binding; 1 µM): 88%
CCOCCn1cc(C(=O)Nc2ccc(-n3nc(-c4cccnc4)cc3C(F)(F)F)cn2)ccc1=O — remaining binding (cell-free assay; competition with immobilised ligand; 1 µM): 98%
N[C@H]1CCN(c2nccc(-c3cnn4ncccc34)n2)C1 — remaining binding (binding; 1 µM): 84%
CN(C)C(=O)Cn1cc(-c2nc(C3(c4ccc(-c5cnc(N)nc5)cc4)CC3)no2)cn1 — remaining binding (cell-free assay; competition with immobilised ligand; 1 µM): 93%
CCN1CCN(Cc2ccc(C(=O)Nc3ccc(C)c(Oc4ccc5c(c4)CC(=O)N5)c3)cc2C(F)(F)F)CC1 — remaining binding (binding; competition with immobilised ligand; 1 µM): 98%
O=C(O)c1cc(-c2ccc(C3CCNCC3)cc2)c2ccc(-c3ccc(C(F)(F)F)cc3)cc2c1 — remaining binding (cell-free assay; competition with immobilised ligand; 1 µM): 86%
O=C(Nc1c[nH]nc1C(=O)NC1CCNCC1)c1cc(F)cc(F)c1 — remaining binding (binding; competition with immobilised ligand; 1 µM): 100%
